{"data": "Assay results of several laboratories", "Enoyl-[acyl-carrier-protein] reductase [NADPH] FabI": "Enoyl-[acyl-carrier-protein] reductase [NADPH] FabI (Staphylococcus aureus, UniProt Q6GI75)", "CYP1A1": "Cytochrome P450 1A1 (CYP1A1, Homo sapiens, UniProt P04798)", "BCL2L2": "Bcl-2-like protein 2 (BCL2L2, Homo sapiens, UniProt Q92843)", "FOLH1": "Glutamate carboxypeptidase 2 (FOLH1, Homo sapiens, UniProt Q04609)", "note": "Each line is one published result; the experiments were not run side by side."}
{"SMILES": "CCc1cc(O)c(Oc2cccnc2F)cc1F", "target": "Enoyl-[acyl-carrier-protein] reductase [NADPH] FabI", "assay": "enzyme activity, inhibitor", "Ki": "0.35 nM"}
{"SMILES": "C[C@H]1Oc2cc(cnc2N)-c2c(nn(C)c2C#N)CN(C)C(=O)c2ccc(F)cc21", "target": "Dual specificity mitogen-activated protein kinase kinase 1 (MAP2K1, Homo sapiens, UniProt Q02750)", "assay": "cell-free assay", "setting": "lysate", "Ki": "128 nM"}
{"SMILES": "C#Cc1ccc2c(=O)cc(-c3ccccc3)oc2c1", "target": "CYP1A1", "assay": "enzyme activity, inhibitor, fluorescence", "setting": "6 min, pH 7.6", "Ki": "24 nM"}
{"SMILES": "CCn1c(-c2nc3cc(C(=O)N4CCC[C@@H](N)C4)cc(OC)c3n2C)cc2cccnc21", "target": "Protein-arginine deiminase type-1 (PADI1, Homo sapiens, UniProt Q9ULC6)", "assay": "enzyme activity, inhibitor", "Ki": "570000 nM"}
{"SMILES": "N#Cc1cc(Br)ccc1Oc1ccc(Cl)cc1O", "target": "Enoyl-[acyl-carrier-protein] reductase [NADPH] FabI", "assay": "enzyme activity, inhibitor", "Ki": "0.17 nM"}
{"SMILES": "CC[C@H](C)[C@H](NC(=O)[C@H](CCC(=O)O)NC(=O)[C@H](CC(=O)O)NC(=O)CNC(=O)[C@H](CC(C)C)NC(=O)[C@H](CCCNC(=N)N)NC(=O)[C@H](CCCNC(=N)N)NC(=O)[C@H](CC(C)C)NC(=O)CNC(=O)[C@H](CCC(N)=O)NC(=O)[C@@H](NC(=O)[C@H](CCSC)NC(=O)[C@H](Cc1c[nH]c2ccccc12)NC(=O)[C@@H](NC(=O)[C@H](CCC(=O)O)NC(=O)[C@@H]1CCCN1C(=O)[C@H](CCCNC(=N)N)NC(C)=O)[C@@H](C)CC)[C@@H](C)O)C(=O)N[C@@H](CC(N)=O)C(=O)N[C@@H](C)C(=O)N[C@@H](Cc1ccc(O)cc1)C(=O)N[C@@H](Cc1ccc(O)cc1)C(=O)N[C@@H](C)C(=O)N[C@@H](CCCNC(=N)N)C(N)=O", "target": "BCL2L2", "assay": "ligand displacement, FP", "Ki": "1500 nM"}
{"SMILES": "C#Cc1ccc(-c2cc(=O)c3ccccc3o2)cc1", "target": "CYP1A1", "assay": "enzyme activity, inhibitor, fluorescence", "setting": "6 min, pH 7.6", "Ki": "39 nM"}
{"SMILES": "CC[C@H](C)[C@H](NC(=O)[C@H](CCC(=O)O)NC(=O)[C@H](CC(=O)O)NC(=O)CNC(=O)[C@H](CC(C)C)NC(=O)[C@H](CCCNC(=N)N)NC(=O)[C@H](CCC(N)=O)NC(=O)[C@H](CC(C)C)NC(=O)[C@H](CO)NC(=O)[C@H](CCC(N)=O)NC(=O)[C@@H](NC(=O)[C@H](CC(C)C)NC(=O)[C@H](Cc1c[nH]c2ccccc12)NC(=O)[C@@H](NC(=O)[C@H](CCC(=O)O)NC(=O)[C@@H]1CCCN1C(=O)[C@H](CCCNC(=N)N)NC(C)=O)[C@@H](C)CC)[C@@H](C)O)C(=O)N[C@@H](CC(N)=O)C(=O)N[C@@H](C)C(=O)N[C@@H](Cc1ccc(O)cc1)C(=O)N[C@@H](Cc1ccc(O)cc1)C(=O)N[C@@H](C)C(=O)N[C@@H](CCCNC(=N)N)C(N)=O", "target": "BCL2L2", "assay": "ligand displacement, FP", "Ki": "360 nM"}
{"SMILES": "O=C(O)CCC(NC(=O)NC(CCCCNC(=O)CCCCCCC(=O)NCCCCC(NC(=O)C(Cc1ccccc1)NC(=O)C(Cc1ccccc1)NC(=O)CN1CCN(CC(=O)O)CCN(CC(=O)O)CCN(CC(=O)O)CC1)C(=O)O)C(=O)O)C(=O)O (stereo not drawn)", "target": "FOLH1", "assay": "enzyme activity, inhibitor, fluorescence", "Ki": "1.23 nM"}
{"SMILES": "COc1cc(O)c(CC=C(C)C)c2c1C(=O)CC(c1ccc(O)cc1)O2 (stereo not drawn)", "target": "CYP1A1", "assay": "enzyme activity, inhibitor, fluorescence", "setting": "15 min, pH 7.4", "Ki": "1600 nM"}
{"SMILES": "NCCCC[C@H](NC(=O)[C@@H]1CCCN1C(=O)[C@@H]1CSSC[C@H](NC(=O)CNC(=O)CNC(=O)CN)C(=O)N[C@@H](Cc2ccc(O)cc2)C(=O)N[C@@H](Cc2ccccc2)C(=O)N[C@@H](CCC(N)=O)C(=O)N[C@@H](CC(N)=O)C(=O)N1)C(=O)NCC(N)=O", "target": "Vasopressin V1a receptor (AVPR1A, Homo sapiens, UniProt P37288)", "assay": "ligand displacement, radioligand", "setting": "cell membranes", "Ki": "1100 nM"}
{"SMILES": "O=C(O)CCC(NC(=O)NC(CCCCNC(=O)CCCCCCC(=O)NC(CCCCNC(=O)CN1CCN(CC(=O)O)CCN(CC(=O)O)CCN(CC(=O)O)CC1)C(=O)OCc1ccccc1)C(=O)O)C(=O)O.[Ga+3] (stereo not drawn)", "target": "FOLH1", "assay": "enzyme activity, inhibitor, fluorescence", "Ki": "29 nM"}
